Measured values taken from ChEMBL document CHEMBL4765238, “Structure-Based Discovery and Optimization of Benzo[ d]isoxazole Derivatives as Potent and Selective BET Inhibitors for Potential Treatment of Castration-Resistant Prostate Cancer (CRPC)” (J Med Chem, 2018).

Legend:
[1] = biological target: T1, Bromodomain-containing protein 4 (Homo sapiens, UniProt O60885); assay: Binding affinity to human recombinant His6-tagged BRD4 bromodomain 1 (N44 to E168 residues) expressed in Escherichia coli BL21 (DE3) cells assessed as gibbs free energy change incubated for 1 hr by isothermal titration calorimetry
[2] = biological target: T1, Bromodomain-containing protein 4; assay: Binding affinity to human recombinant His6-tagged BRD4 bromodomain 1 (N44 to E168 residues) expressed in Escherichia coli BL21 (DE3) cells assessed as dissociation constant incubated for 1 hr by isothermal titration calorimetry
[3] = biological target: Bromodomain testis-specific protein (Homo sapiens) (UniProt Q58F21); assay: Binding affinity to human recombinant His6-tagged BRDT bromodomain 1 (N21 to E137 residues) expressed in Escherichia coli BL21 (DE3) cells assessed as change in melting temperature at 200 uM incubated for 30 mins by SYPRO orange dye based thermal shift assay
In short: (§1)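 Thermal shift assay measuring change in melting temperature of each isolated bromodomain module in the presence of compound versus without.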

[4] = biological target: CREB-binding protein (Homo sapiens) (UniProt Q92793); assay: Binding affinity to human recombinant His6-tagged CREBBP (R1081 to G1197 residues) expressed in Escherichia coli BL21 (DE3) cells assessed as change in melting temperature at 200 uM incubated for 30 mins by SYPRO orange dye based thermal shift assay; in short: as §1
[5] = test system: CWR22R; assay: Antiproliferative activity against AR-positive human 22Rv1 cells assessed as reduction in cell viability incubated for 96 hrs by cell-titer glo assay; type: functional, cell-based; conditions: 22Rv1, 96 h
In short: (§2)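 Prostate cancer cells treated across a concentration range; viability read by CellTiter-Glo luminescence; experiments in triplicate; IC50 derived from the dose–response curves.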

[6] = test system: VCaP; assay: Antiproliferative activity against AR-positive human VCaP cells assessed as reduction in cell viability incubated for 144 hrs by cell-titer glo assay; type: functional, cell-based; in short: as §2
[7] = biological target: T1, Bromodomain-containing protein 4; assay: Binding affinity to human recombinant His6-tagged BRD4 bromodomain 1 (N44 to E168 residues) expressed in Escherichia coli BL21 (DE3) cells assessed as change in entropy incubated for 1 hr by isothermal titration calorimetry
[8] = biological target: Histone acetyltransferase p300 (Homo sapiens) (UniProt Q09472); assay: Binding affinity to human recombinant His6-tagged EP300 (A1040 to G1161 residues) expressed in Escherichia coli BL21 (DE3) cells assessed as change in melting temperature at 200 uM incubated for 30 mins by SYPRO orange dye based thermal shift assay; in short: as §1
[9] = biological target: Histone-lysine N-methyltransferase ASH1L (Homo sapiens) (UniProt Q9NR48); assay: Binding affinity to human recombinant His6-tagged ASH1L (E2433 to E2564 residues) expressed in Escherichia coli BL21 (DE3) cells assessed as change in melting temperature at 200 uM incubated for 30 mins by SYPRO orange dye based thermal shift assay; in short: as §1
[10] = biological target: Bromodomain-containing protein 3 (Homo sapiens) (UniProt Q15059); assay: Binding affinity to human recombinant His6-tagged BRD3 bromodomain 1 (P24 to E144 residues) expressed in Escherichia coli BL21 (DE3) cells assessed as change in melting temperature at 200 uM incubated for 30 mins by SYPRO orange dye based thermal shift assay; in short: as §1
[11] = biological target: Transcription initiation factor TFIID subunit 1 (Homo sapiens) (UniProt P21675); assay: Binding affinity to human recombinant His6-tagged TAF1 bromodomain 1 (R1377 to D1503 residues) expressed in Escherichia coli BL21 (DE3) cells assessed as change in melting temperature at 200 uM incubated for 30 mins by SYPRO orange dye based thermal shift assay; in short: as §1
[12] = biological target: Bromodomain-containing protein 2 (Homo sapiens) (UniProt P25440); assay: Binding affinity to human recombinant His6-tagged BRD2 bromodomain 1 (K77 to N194 residues) expressed in Escherichia coli BL21 (DE3) cells assessed as change in melting temperature at 200 uM incubated for 30 mins by SYPRO orange dye based thermal shift assay; in short: as §1
[13] = biological target: T1, Bromodomain-containing protein 4; assay: Binding affinity to human recombinant His6-tagged BRD4 bromodomain 1 (N44 to E168 residues) expressed in Escherichia coli BL21 (DE3) cells assessed as change in enthalpy incubated for 1 hr by isothermal titration calorimetry
[14] = biological target: Bromodomain adjacent to zinc finger domain protein 2B (Homo sapiens) (UniProt Q9UIF8); assay: Binding affinity to human recombinant His6-tagged BAZ2B (S1858 to S1972 residues) expressed in Escherichia coli BL21 (DE3) cells assessed as change in melting temperature at 200 uM incubated for 30 mins by SYPRO orange dye based thermal shift assay; in short: as §1
[15] = test system: LNCaP C4-2B; assay: Antiproliferative activity against AR-positive human C4-2B cells assessed as reduction in cell viability incubated for 96 hrs by cell-titer glo assay; type: functional, cell-based; in short: as §2
[16] = biological target: T1, Bromodomain-containing protein 4; assay: Inhibition of HYSGRGK(Ac)GGK(Ac)GLGK(Ac)GGAK(Ac)RHRK(Biotin)-OH binding to recombinant human His6-tagged BRD4 bromodomain 1 (N44 to E168 residues) expressed in Escherichia coli BL21 (DE3) cells measured after 2 hrs by Alphascreen assay
[17] = biological target: T1, Bromodomain-containing protein 4; assay: Binding affinity to human recombinant His6-tagged BRD4 bromodomain 1 (N44 to E168 residues) expressed in Escherichia coli BL21 (DE3) cells assessed as change in melting temperature at 200 uM incubated for 30 mins by SYPRO orange dye based thermal shift assay; in short: as §1
[18] = biological target: Histone acetyltransferase KAT2B (Homo sapiens) (UniProt Q92831); assay: Binding affinity to human recombinant His6-tagged PCAF (G715 to D831 residues) expressed in Escherichia coli BL21 (DE3) cells assessed as change in melting temperature at 200 uM incubated for 30 mins by SYPRO orange dye based thermal shift assay; in short: as §1

Histone acetyltransferase p300 (Homo sapiens), sequence (Q09472 whole entry, the tested form may be a part): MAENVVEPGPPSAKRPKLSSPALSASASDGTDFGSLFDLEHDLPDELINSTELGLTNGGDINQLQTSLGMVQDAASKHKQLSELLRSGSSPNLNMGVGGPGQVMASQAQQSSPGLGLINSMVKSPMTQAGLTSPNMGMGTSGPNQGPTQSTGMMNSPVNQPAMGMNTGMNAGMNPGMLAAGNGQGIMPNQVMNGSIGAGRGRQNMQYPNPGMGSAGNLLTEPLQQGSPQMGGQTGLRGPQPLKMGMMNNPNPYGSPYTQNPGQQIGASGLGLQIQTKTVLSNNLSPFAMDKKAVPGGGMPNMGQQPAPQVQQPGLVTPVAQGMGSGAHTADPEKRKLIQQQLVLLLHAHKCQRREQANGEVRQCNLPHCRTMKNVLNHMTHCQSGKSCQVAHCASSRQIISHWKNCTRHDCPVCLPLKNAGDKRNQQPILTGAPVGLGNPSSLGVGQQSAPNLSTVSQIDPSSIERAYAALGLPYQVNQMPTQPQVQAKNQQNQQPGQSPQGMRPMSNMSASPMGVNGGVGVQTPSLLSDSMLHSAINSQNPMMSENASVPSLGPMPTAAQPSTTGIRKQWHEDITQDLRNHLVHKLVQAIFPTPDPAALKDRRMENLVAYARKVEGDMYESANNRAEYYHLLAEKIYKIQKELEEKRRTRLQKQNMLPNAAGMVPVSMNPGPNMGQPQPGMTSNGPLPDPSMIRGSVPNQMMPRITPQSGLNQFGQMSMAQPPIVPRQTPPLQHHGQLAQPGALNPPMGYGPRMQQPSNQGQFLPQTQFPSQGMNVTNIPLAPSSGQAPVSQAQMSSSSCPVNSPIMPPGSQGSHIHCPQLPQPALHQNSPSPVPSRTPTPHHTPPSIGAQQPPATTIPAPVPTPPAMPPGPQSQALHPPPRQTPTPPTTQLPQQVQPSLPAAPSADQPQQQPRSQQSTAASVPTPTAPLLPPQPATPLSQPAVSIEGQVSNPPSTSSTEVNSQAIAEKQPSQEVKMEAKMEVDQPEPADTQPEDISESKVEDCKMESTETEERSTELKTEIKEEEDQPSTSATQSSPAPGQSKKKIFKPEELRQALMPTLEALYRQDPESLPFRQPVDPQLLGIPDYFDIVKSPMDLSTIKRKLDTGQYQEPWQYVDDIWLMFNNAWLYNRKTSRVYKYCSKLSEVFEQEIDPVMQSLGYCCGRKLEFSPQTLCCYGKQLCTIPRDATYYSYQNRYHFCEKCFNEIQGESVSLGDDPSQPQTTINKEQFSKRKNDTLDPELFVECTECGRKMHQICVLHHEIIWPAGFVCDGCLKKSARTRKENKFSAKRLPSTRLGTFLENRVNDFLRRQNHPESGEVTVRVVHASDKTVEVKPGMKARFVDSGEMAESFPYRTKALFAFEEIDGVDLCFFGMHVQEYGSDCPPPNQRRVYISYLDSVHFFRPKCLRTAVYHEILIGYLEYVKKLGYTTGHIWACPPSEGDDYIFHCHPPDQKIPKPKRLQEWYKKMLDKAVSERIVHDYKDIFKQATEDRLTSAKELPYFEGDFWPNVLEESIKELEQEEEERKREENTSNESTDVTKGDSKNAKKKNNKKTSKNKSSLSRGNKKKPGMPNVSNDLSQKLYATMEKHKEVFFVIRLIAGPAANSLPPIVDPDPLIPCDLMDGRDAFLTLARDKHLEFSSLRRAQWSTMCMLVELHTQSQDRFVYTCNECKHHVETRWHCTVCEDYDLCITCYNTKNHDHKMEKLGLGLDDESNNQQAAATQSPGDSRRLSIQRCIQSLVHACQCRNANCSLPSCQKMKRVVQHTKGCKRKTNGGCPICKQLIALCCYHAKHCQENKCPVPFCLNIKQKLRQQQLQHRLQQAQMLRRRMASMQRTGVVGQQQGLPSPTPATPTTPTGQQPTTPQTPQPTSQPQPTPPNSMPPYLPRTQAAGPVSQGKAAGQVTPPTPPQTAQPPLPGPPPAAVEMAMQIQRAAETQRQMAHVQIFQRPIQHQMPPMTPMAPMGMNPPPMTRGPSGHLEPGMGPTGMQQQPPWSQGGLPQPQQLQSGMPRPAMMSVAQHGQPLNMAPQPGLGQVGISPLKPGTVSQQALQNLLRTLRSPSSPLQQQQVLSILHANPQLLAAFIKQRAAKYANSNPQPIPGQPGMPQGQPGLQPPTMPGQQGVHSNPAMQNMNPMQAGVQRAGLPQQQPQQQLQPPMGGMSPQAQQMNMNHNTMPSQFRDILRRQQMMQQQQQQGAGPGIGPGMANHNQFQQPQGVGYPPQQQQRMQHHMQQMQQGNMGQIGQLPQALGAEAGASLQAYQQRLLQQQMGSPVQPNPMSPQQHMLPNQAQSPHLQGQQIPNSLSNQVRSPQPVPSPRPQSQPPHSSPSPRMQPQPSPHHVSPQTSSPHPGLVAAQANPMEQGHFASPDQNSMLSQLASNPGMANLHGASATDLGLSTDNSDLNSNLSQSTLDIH
Bromodomain adjacent to zinc finger domain protein 2B (Homo sapiens), sequence (Q9UIF8 whole entry, the tested form may be a part): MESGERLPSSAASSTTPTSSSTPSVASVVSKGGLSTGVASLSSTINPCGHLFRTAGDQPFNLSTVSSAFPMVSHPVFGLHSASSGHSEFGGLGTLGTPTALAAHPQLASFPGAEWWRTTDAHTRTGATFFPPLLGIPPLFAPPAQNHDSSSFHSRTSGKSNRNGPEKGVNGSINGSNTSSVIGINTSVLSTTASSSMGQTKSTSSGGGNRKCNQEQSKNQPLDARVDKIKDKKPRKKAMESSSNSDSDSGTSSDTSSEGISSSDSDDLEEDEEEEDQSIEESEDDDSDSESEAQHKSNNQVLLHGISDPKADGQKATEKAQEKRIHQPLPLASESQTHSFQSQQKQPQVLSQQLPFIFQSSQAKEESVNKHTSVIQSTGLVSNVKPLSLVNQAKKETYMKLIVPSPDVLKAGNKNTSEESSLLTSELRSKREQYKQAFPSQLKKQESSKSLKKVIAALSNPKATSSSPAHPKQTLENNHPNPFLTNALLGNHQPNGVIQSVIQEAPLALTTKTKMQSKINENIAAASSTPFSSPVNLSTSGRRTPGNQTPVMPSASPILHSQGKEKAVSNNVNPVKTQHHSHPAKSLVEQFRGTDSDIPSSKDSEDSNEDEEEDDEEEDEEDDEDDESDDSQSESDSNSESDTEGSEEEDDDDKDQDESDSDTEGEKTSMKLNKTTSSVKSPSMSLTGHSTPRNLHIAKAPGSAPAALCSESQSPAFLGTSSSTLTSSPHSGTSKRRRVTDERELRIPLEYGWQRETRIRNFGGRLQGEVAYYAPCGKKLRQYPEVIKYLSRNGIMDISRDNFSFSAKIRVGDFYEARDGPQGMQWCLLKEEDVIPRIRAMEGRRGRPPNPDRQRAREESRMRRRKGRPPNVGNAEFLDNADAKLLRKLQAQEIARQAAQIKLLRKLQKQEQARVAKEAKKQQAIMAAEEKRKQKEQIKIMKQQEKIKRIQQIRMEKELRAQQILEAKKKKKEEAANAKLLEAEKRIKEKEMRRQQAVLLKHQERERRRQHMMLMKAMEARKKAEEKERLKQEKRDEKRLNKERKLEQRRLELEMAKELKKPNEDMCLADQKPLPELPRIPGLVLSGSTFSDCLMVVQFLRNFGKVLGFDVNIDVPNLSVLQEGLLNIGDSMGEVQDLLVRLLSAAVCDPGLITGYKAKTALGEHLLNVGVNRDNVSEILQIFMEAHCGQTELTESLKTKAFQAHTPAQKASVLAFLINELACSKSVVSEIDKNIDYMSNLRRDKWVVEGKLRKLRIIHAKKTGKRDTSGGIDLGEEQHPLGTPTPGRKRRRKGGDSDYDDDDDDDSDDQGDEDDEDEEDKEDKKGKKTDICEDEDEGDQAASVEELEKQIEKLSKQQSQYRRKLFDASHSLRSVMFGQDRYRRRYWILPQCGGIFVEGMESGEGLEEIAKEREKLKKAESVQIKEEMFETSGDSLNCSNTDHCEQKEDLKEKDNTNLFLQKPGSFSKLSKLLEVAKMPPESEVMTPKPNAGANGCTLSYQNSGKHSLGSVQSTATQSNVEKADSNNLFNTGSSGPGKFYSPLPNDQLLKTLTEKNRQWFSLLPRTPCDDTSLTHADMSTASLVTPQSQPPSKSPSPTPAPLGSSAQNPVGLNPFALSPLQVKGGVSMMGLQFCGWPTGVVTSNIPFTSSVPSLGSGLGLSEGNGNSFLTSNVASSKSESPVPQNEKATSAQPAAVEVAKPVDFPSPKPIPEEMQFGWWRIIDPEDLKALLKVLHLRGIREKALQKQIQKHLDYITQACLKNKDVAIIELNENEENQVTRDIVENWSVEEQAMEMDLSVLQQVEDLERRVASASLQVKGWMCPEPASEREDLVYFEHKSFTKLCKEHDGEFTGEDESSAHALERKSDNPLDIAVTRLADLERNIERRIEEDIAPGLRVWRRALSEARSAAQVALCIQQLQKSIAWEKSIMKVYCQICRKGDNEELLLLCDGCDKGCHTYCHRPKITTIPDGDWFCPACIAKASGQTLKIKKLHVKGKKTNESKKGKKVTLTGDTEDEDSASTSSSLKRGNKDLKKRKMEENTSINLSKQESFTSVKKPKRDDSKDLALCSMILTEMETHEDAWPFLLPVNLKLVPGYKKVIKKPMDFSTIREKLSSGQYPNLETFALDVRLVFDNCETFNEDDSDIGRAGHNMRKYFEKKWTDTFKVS

| deltaG [1] [kJ/mol] | Kd [2] [µM] | ΔTm [3] [°C] | ΔTm [4] [°C] | IC50 [6] [µM] | TdeltaS [7] [kJ/mol] | ΔTm [8] [°C] | ΔTm [9] [°C] | ΔTm [10] [°C] | ΔTm [11] [°C] | ΔTm [12] [°C] | deltaH [13] [kJ/mol] | ΔTm [14] [°C] | IC50 [15] [µM] | IC50 [16] [µM] | ΔTm [17] [°C] | ΔTm [18] [°C] | SMILES | IC50 [5] [µM] |
| --- | --- | --- | --- | --- | --- | --- | --- | --- | --- | --- | --- | --- | --- | --- | --- | --- | --- | --- |
| -38.9 | 0.159 | 4.2 | 0 | 0.5 | -5.86 | -0.3 | -0.9 | 8.9 | -0.6 | 6 | -44.8 | -0.6 | 0.85 | 0.3 | 9.2 | -0.6 | Cc1noc2c(Br)cc(-c3nc4ccc(N5CCOCC5)cc4n3CC3CCCCC3)cc12 | 0.64 |
| -38.9 | 0.164 | 5.1 | 2.1 | 3.02 | -25.1 | 2.3 | -0.1 | 6.5 | -0.1 | 5.3 | -64 | 0.3 | 6.43 | 0.15 | 9.2 | 2.6 | CNc1cc2onc(C)c2cc1NS(=O)(=O)c1cc(Br)ccc1OC | 6.73 |
| -40.6 | 0.082 | 5.6 | 1.4 | 0.63 | -10.5 | 2 | 0.3 | 8.1 | 0.1 | 5.3 | -51 | 0 | 2.62 | 0.13 | 9.8 | 2.7 | COc1cc2onc(C)c2cc1NS(=O)(=O)c1cc(Br)ccc1OC | 1.5 |
| -40.6 | 0.081 | 3.6 | 0.3 | 0.29 | -9.2 | 0.3 | -0.5 | 8.7 | -0.9 | 6.3 | -49.8 | -0.6 | 0.84 | 0.18 | 9.9 | -0.6 | Cc1noc2ccc(-c3nc4ccc(N5CCOC[C@@H]5C)cc4n3CC3CCCCC3)cc12 | 0.7 |
